These results are taken from ChEMBL document CHEMBL1134965, “Discovery and biological characterization of capromorelin analogues with extended half-lives” (Bioorg Med Chem Lett, 2002).

The nature of series [1]: Lipophilicity by octanol water distribution coefficient. Format: physicochemical.
Series [2] addresses Growth hormone secretagogue receptor type 1 (Homo sapiens, UniProt Q92847). The series is described as follows: In vitro binding affinity against human type 1a growth hormone secretagogue receptor (hGHS-R1a), using [125I]ghrelin as radioligand. Summed up: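 Competitive displacement of [125I]-ghrelin from membranes of HEK293 cells over-expressing hGHS-R1a. Ki values are the average of duplicate experiments.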

A short description of series [3]: Plasma clearance was determined in female Sprague-Dawley rats following intravenous (iv) administration of drug (1 mg/kg). In kind it is ADME, organism-based. The following applies: rat. Summed up: (§1)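 Female Sprague–Dawley rats given a 1 mgA/kg (free base equivalents) iv dose. Plasma drug levels gave mean Vd, CL and t1/2.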
Series [4] in a line: Maximum plasma concentration at a 1 mg/kg oral dose in female Sprague-Dawley rats. Further details: dose 1 mg/kg, route oral. In kind it is ADME, organism-based. The following applies: rat. Summed up: (§2)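 Female Sprague–Dawley rats dosed orally at 1 mgA/kg (free base equivalents). Plasma concentration–time profile gave Cmax, Tmax and apparent oral t1/2.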
Series [5] is described as follows: (§3) Oral half life was determined. The following applies: dog, in vivo. In kind it is ADME, organism-based, Canis lupus familiaris. A digest of the protocol:
as §2

Series [6] is filed under the species Rattus norvegicus. In words: In vitro effective concentration required for 50% stimulation of GH release in rat pituitary cell cultures. In kind it is functional. As to conditions: Pituitary gland cell. Summed up:
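Rat pituitary cell cultures exposed to compound. Released GH was quantified by rat-specific double-antibody radioimmunoassay. EC50 is the average of triplicate experiments.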

The nature of series [7]: as §3. In kind it is ADME, organism-based. As to conditions: rat, in vivo. Summed up: as §2
Series [8] is described as follows: Maximum plasma concentration at a 1 mg/kg oral dose in male and female Beagle dogs. As to conditions: both, dog. Further details: dose 1 mg/kg, route oral. Format: ADME, organism-based, Canis lupus familiaris. A digest of the protocol:
(§4)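 Male and female beagle dogs given a single 1 mgA/kg oral dose (free base equivalents). Plasma profile gave Cmax, Tmax and apparent oral t1/2.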

The nature of series [9]: Time taken by the compound to achieve maximum plasma concentration at a 1 mg/kg oral dose in male and female Beagle dogs. Further details: dose 1 mg/kg, route oral. In kind it is ADME, organism-based, Canis lupus familiaris. As to conditions: both, dog. Summed up:
as §4

The test system of series [10] is Rattus norvegicus. In words: In vivo effective dose required for 50% stimulation of GH release in anesthetized rat model. In kind it is functional. Summed up: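 Anesthetized Wistar rats given compound iv, with GH release as read-out. ED50 (mg/kg) is the average of triplicate experiments.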
A short description of series [11]: Volume of distribution was determined in canine following intravenous (iv) administration of drug (1 mg/kg). In kind it is ADME, organism-based, Canis lupus familiaris. The following applies: dog, in vivo. Summed up:
(§5)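 Male beagle dogs given 1 mg/kg intravenously. Plasma sampling gave clearance, volume of distribution and elimination half-life, with half-life calculated over 0–8 h.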

A short description of series [12]: Time taken by the compound to achieve maximum plasma concentration at a 1 mg/kg oral dose in female Sprague-Dawley rats. Format: ADME, organism-based. Further details: dose 1 mg/kg, route oral. As to conditions: rat. A digest of the protocol:
as §2

Series [13] is described as follows: Volume of distribution was determined in female Sprague-Dawley rats following intravenous (iv) administration of drug (1 mg/kg). As to conditions: rat, in vivo. Format: ADME, organism-based. Summed up: as §1
Series [14] in a line: Plasma clearance was determined in canine following intravenous (iv) administration of drug (1 mg/kg). Format: ADME, organism-based, Canis lupus familiaris. As to conditions: dog. Summed up:
as §5

A short description of series [15]: Plasma elimination half-life was determined in female Sprague-Dawley rats following intravenous (iv) administration of drug (1 mg/kg). As to conditions: rat. Format: ADME, organism-based. A digest of the protocol: as §1
Series [16] can be described thus: (§6) Bioavailability. In kind it is ADME, organism-based, Canis lupus familiaris. The following applies: dog, in vivo. A digest of the protocol: (§7)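 Bioavailability of the free base from a 1 mgA/kg oral dose compared with a 1 mgA/kg iv dose. Measured in female Sprague–Dawley rats and in male and female beagle dogs.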
Series [17] in a line: as §6. The following applies: rat, in vivo. Format: ADME, organism-based. Summed up:
as §7

Series [18] in a line: Plasma elimination half-life (08 h) was determined in canine following intravenous (iv) administration (1 mg/kg). Format: ADME, organism-based, Canis lupus familiaris. The following applies: dog. A digest of the protocol:
as §5

Sequence of Growth hormone secretagogue receptor type 1 (Q92847 whole entry): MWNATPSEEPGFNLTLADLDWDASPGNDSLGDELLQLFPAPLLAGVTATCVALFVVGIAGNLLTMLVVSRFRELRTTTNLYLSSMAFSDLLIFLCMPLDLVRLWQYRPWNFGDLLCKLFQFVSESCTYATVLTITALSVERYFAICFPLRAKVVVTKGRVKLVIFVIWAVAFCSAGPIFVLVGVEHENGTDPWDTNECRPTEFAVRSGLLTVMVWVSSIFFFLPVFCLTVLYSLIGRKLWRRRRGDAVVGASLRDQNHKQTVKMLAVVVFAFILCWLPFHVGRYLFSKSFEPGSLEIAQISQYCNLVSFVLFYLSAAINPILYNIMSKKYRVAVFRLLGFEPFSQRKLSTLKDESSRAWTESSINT

`CC(C)(N)C(=O)N[C@H](COCc1ccc(F)cc1F)C(=O)N1CCC2=NN(CC(F)(F)F)C(=O)[C@]2(Cc2ccccn2)C1`: the logD (commonly lipophilicity at a set pH, counting ionised and neutral species) in [1] came out at 1.6. In [2], the Ki – broadly, a dissociation constant, usually derived from enzyme kinetics or from competition with a known ligand – was 5 nM. Moreover, the clearance – broadly, a measure of how efficiently the substance is removed, as volume per time – came out at 46 mL/min/kg in series [3] and 5.3 mL/min/kg in series [14]. In addition, the results for the Cmax in series [4] and in series [8] were 88 ng/mL and 260 ng/mL, respectively. Also, the half-life (as a rule, the time needed for the level to fall by half in the phase considered) in [5] was 4.2 h; in [7], 3.9 h; in series [15] it was 1.9 h; in series [18], 3.7 h. Further, in [6], the EC50 worked out at 3 nM. Further, the Tmax (commonly the time at which the peak concentration occurs) is 1.3 h in series [9] and 0.25 h in series [12]. The 50% effect level in [10] (ED50) was put at a dose of 0.1 mg/kg. The Vd (as a rule, a proportionality between amount in the body and measured concentration, not a real space) in series [11] is 1.5 L/kg; in [13], 4.9 L/kg. Besides, the bioavailability – broadly, dose-corrected exposure relative to a reference, in per cent – came out at 77% in [16] and 59% in series [17].

Take `CC(C)(N)C(=O)N[C@H](COCc1ccccc1)C(=O)N1CCC2=NN(C(C)(C)C)C(=O)C2(Cc2ccccc2)C1` (stereo not given in full): the logD in [1] was found to be 2.9. In addition, the Vd in [11] came to 2.2 L/kg. This molecule also gave a clearance in series [14] of 13 mL/min/kg. The half-life in series [18] is 2.5 h.

As to `CN1N=C2CCN(C(=O)[C@@H](COCc3ccccc3)NC(=O)C(C)(C)N)C[C@@]2(Cc2ccccc2)C1=O` [CAPROMORELIN], in series [1], the logD came out at 1.7. In series [2], affinity was put at a Ki of 7 nM. The molecule also came in with an EC50 in [6] of 3 nM. The 50% effect level in series [10] (ED50) was put at a dose of 0.05 mg/kg. The same molecule had a Vd in series [11] of 2 L/kg. Further, the clearance in [14] was found to be 19 mL/min/kg. In series [18], this molecule gave a half-life of 1.3 h.

`CC(C)(N)C(=O)N[C@H](COCc1ccc(F)c(F)c1)C(=O)N1CCC2=NN(C(C)(C)C)C(=O)C2(Cc2ccccc2)C1` (stereo not given in full): the logD in [1] stood at 2.9. In [2], this molecule gave a Ki of 0.34 nM. Further, the EC50 in [6] was 4 nM. In addition, the ED50 (as a rule, the dose at which the effect has come halfway, by size or by number of responders) in series [10] was above 10 mg/kg. This molecule also registered a Vd in [11] of 5.9 L/kg. For the same molecule, in series [14], the clearance turned out to be 19 mL/min/kg. In addition, in series [18], the half-life was 3.9 h.

In turn, `CC(C)(N)C(=O)N[C@H](COCc1ccc(F)c(F)c1)C(=O)N1CCC2=NN(CC(F)(F)F)C(=O)C2(Cc2ccccc2)C1` (stereo not given in full) registered a logD in [1] of 3. For the same molecule, the Ki in series [2] is 0.45 nM. Moreover, in [6], the EC50 was 2 nM. This molecule had an ED50 in [10] above 10 mg/kg. This molecule also came in with a Vd in series [11] of 5.1 L/kg. Besides, the clearance in series [14] was determined as 13 mL/min/kg. In addition, the half-life in [18] was 4.7 h.

In [1], `CN1N=C2CCN(C(=O)[C@@H](COCc3ccc(F)c(F)c3)NC(=O)C(C)(C)N)CC2(Cc2ccccc2)C1=O` (stereo not given in full) gave a logD of 1.7. The molecule further gave a Ki in series [2] of 18 nM. In addition, in series [6], the EC50 worked out at 10 nM. In series [10], this molecule had an ED50 of 0.3 mg/kg. Moreover, the Vd in series [11] was found to be 3.5 L/kg. The molecule further gave a clearance in series [14] of 17 mL/min/kg. The molecule further had a half-life in series [18] of 2.7 h.
